We go through 1 compound from ChEMBL document CHEMBL4393672, “High affinity CXCR4 inhibitors generated by linking low affinity peptides” (Eur J Med Chem, 2019).

Series [1] concerns Human immunodeficiency virus 1. Nature of the series: Antiviral activity against Human immunodeficiency virus 1 NL4-3 infected in human PBMC cells assessed as reduction in intracellular p24 level at 100 nM preincubated with cells 2 hrs followed by viral infection and measured after 24 hrs by ELISA. In kind it is functional. The gist of the method:
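PBMCs from healthy donors (2.5×10^6 cells/mL) were exposed to compound for 2 h, washed, and infected with HIV-1 NL4-3 at MOI 0.02 for 2 h at 37°C. Cells were washed, resuspended in complete medium and incubated 24 h. Cells were then lysed with protease inhibitor, and intracellular p24 was quantified by ELISA.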
On the technique in general: In an ELISA, binding on a coated surface is turned into a signal by an enzyme label.

Series [2] concerns C-X-C chemokine receptor type 4 (Homo sapiens), P61073 [Y116A]. Kind of series: Competitive binding affinity at CXCR4 Y116A mutant (unknown origin) expressed in CHO cells at 200 nM incubated for 30 mins by 12G5 antibody based fluorescence analysis. In kind it is cell-based. The method, boiled down: (§1)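 Wild-type or mutant CXCR4 cells (5×10⁵/well) incubated with single 200 nM concentration in FACS buffer (0.5% BSA, 0.05% azide in PBS) plus 12G5 anti-CD184 antibody, 30 min on ice; washed, FITC anti-mouse IgG 30 min on ice; fluorescence 485ex/528em; duplicates, ≥3 independent experiments, normalized as percent of control.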

Series [3] relates to C-X-C chemokine receptor type 4 (Homo sapiens), P61073 [R30A]. Kind of series: Binding affinity to CXCR4 R30A mutant (unknown origin) expresssed in CHO cells at 200 nM incubated for 30 mins by 12G5 antibody based fluorescence analysis. The class given is cell-based. The method, boiled down:
(§2)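 Mutational mapping in CHO cells expressing wild-type or mutant CXCR4, 5×10^5 cells/well. Cells were incubated with a single 200 nM peptide concentration plus 12G5 anti-CD184 antibody in FACS buffer on ice for 30 min. FITC anti-mouse IgG was then added for 30 min on ice. Fluorescence was read at 485/528 nm and normalized to control, in duplicate across at least three experiments.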

Series [4] has as its target T1, C-X-C chemokine receptor type 4 (Homo sapiens, UniProt P61073). Nature of the series: Antagonist activity at CXCR4 (unknown origin) expressed in CHO cells assessed as reduction in basal phosphorylated AKT expression at 50 uM incubated for 30 mins followed by measured after 5 mins by Western blot analysis. The class given is cell-based. In general terms: In western blotting, separated proteins are transferred to a membrane and probed.

A short description of series [5]: Stability of compound in 10% FBS assessed as compound remaining at 1mM after 1 hr by HPLC analysis relative to control. The note with it: cattle, read-out: Stability. The class given is ADME, cell-free, Bos taurus, Serum. The gist of the method: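 Peptide dissolved at 1 mM in culture medium with 10% FBS, incubated at 37°C; samples taken over time and analysed by C18 HPLC, UV 220 nm; remaining peptide from peak intensity relative to original peak.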

In series [6] the test system is C-X-C chemokine receptor type 4 (Homo sapiens), P61073 [D262N]. Nature of the series: Binding affinity to CXCR4 D262N mutant (unknown origin) expresssed in CHO cells at 200 nM incubated for 30 mins by 12G5 antibody based fluorescence analysis. The class given is cell-based. The gist of the method: as §1
In series [7] the target is T1, C-X-C chemokine receptor type 4. Nature of the series: Antagonist activity at CXCR4 (unknown origin) in CHO cells assessed as reduction in SDF-1alpha-induced Akt phosphorylation level at 50 uM incubated for 30 mins followed by SDF1-alpha addition measured after 5 mins by Western blot analysis. In kind it is cell-based. The gist of the method:
(§3)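 CXCR4-expressing CHO cells grown in DMEM with 10% FBS, seeded at 10^6 cells/well for 24 h, then moved to serum-free medium. Cells were pretreated with 50 μM peptide for 30 min, then stimulated with 12.5 nM SDF-1α for 5 min. Lysates were adjusted to 3 mg/mL, run on 12% SDS-PAGE and immunoblotted for phospho-AKT/ERK with ECL detection. Bands were quantified by densitometry as % control.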

Series [8] has as its system C-X-C chemokine receptor type 4 (Homo sapiens), P61073 [W195A]. Kind of series: Competitive binding affinity to CXCR4 W195A mutant (unknown origin) expresssed in CHO cells at 200 nM incubated for 30 mins by 12G5 antibody based fluorescence analysis. In kind it is cell-based. The method, boiled down: as §1
Series [9] has as its target T1, C-X-C chemokine receptor type 4. Nature of the series: Competitive binding affinity to CXCR4 in human SupT1 cells incubated for 40 mins by 12G5 antibody based fluorescence analysis. In kind it is cell-based.
Series [10] deals with PBMC. Nature of the series: Cytotoxicity against HIV1 NL4-3 infected in human PBMC cells assessed as cell viability at 50 uM preincubated with cells for 2 hrs followed by viral infection for 2 hrs and measured after 5 days by CellTiter-Blue assay. The class given is cell-based. Conditions: 120 h. The method, boiled down:
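PBMCs were seeded at the anti-HIV assay densities and treated in parallel under the same X4 infection and compound exposure conditions. After 5 days at 37°C, viability was read by CellTiter-Blue fluorescence (560/590 nm). The top concentration tested was 50 μM.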
A general note: Resazurin is reduced to fluorescent resorufin, in cell work by metabolically active cells.

The target in series [11] is T1, C-X-C chemokine receptor type 4. Kind of series: Antagonist activity at CXCR4 receptor in human SupT1 cells assessed as inhibition of SDF-1alpha-induced calcium release preincubated for 2 to 3 mins followed by SDF-1alpha addition by Fluo-4AM dye based fluorescence assay. The class given is functional, cell-based. The method, boiled down:
(§4)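 SupT1 cells loaded with Fluo-4AM (2 µM) plus probenecid (5 µM) for 30 min at 37°C in HBSS/20 mM HEPES, washed; 1×10⁶ cells/mL exposed to compound 2–3 min, then stimulated with 50 nM SDF-1α; fluorescence read at […]/510em.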

Series [12] is described as follows: Stability of compound in water assessed as compound remaining at 1mM at 37 degC after 48 hrs by HPLC analysis relative to control. In kind it is physicochemical. The note with it: read-out: Stability.
Series [13] concerns C-X-C chemokine receptor type 4 (Homo sapiens), P61073 [Q200A]. Kind of series: Binding affinity to CXCR4 Q200A mutant (unknown origin) expresssed in CHO cells at 200 nM incubated for 30 mins by 12G5 antibody based fluorescence analysis. The class given is cell-based. The method, boiled down:
as §2

In series [14] the target is T1, C-X-C chemokine receptor type 4. Nature of the series: Competitive binding affinity to CXCR4 receptor (unknown origin) expressed in CHO cells incubated for 40 mins by 12G5 antibody based fluorescence analysis. The class given is cell-based.
Series [15] shares this target. Nature of the series: Inhibition of N-terminal flag-tagged CXCR4 (unknown origin) internalization expressed in CHO cells incubated for 45 mins and measured after 1 hr by FITC-labeled anti-flag antibody based fluorescence analysis.
Series [16] has as its system C-X-C chemokine receptor type 4 (Homo sapiens), P61073 [E288Q]. Nature of the series: Binding affinity to CXCR4 E288Q mutant (unknown origin) expresssed in CHO cells at 200 nM incubated for 30 mins by 12G5 antibody based fluorescence analysis. In kind it is cell-based. The gist of the method: as §1
In series [17] the test system is Human immunodeficiency virus 1. Nature of the series: Antiviral activity against Human immunodeficiency virus 1 NL4-3 infected in human PBMC cells assessed as inhibition of extracellular p24 level preincubated with cells for 2 hrs followed by viral infection for 2 hrs and measured after 5 days by ELISA.
Series [18] relates to C-X-C chemokine receptor type 4 (Homo sapiens), P61073 [V112A]. Kind of series: Competitive binding affinity to CXCR4 V112A mutant (unknown origin) expresssed in CHO cells at 200 nM incubated for 30 mins by 12G5 antibody based fluorescence analysis. The class given is cell-based. The method, boiled down:
as §2

The target in series [19] is T1, C-X-C chemokine receptor type 4. Kind of series: Antagonist activity at CXCR4 (unknown origin) in CHO cells assessed as reduction in SDF-1alpha-induced ERK phosphorylation level at 50 uM incubated for 30 mins followed by SDF1-alpha addition measured after 5 mins by Western blot analysis. In kind it is cell-based. The gist of the method:
as §3

The subject of series [20] is C-X-C chemokine receptor type 4 (Homo sapiens), P61073 [Y45A]. Nature of the series: Competitive binding affinity to CXCR4 Y45A mutant (unknown origin) expressed in CHO cells at 200 nM incubated for 30 mins by 12G5 antibody based fluorescence analysis. In kind it is cell-based. The method, boiled down:
as §1

In series [21] the target is T1, C-X-C chemokine receptor type 4. Kind of series: Antagonist activity at CXCR4 receptor in human SupT1 cells assessed as inhibition of SDF-1alpha-induced calcium release at 1 uM preincubated for 2 to 3 mins followed by SDF-1alpha addition by Fluo-4AM dye based fluorescence assay relative to control. The class given is functional, cell-based. The gist of the method:
as §4

The subject of series [22] is C-X-C chemokine receptor type 4 (Homo sapiens), P61073 [W94A]. Kind of series: Competitive binding affinity at CXCR4 W94A mutant (unknown origin) expressed in CHO cells at 200 nM incubated for 30 mins by 12G5 antibody based fluorescence analysis. The class given is cell-based. The method, boiled down:
as §1

The source made the active and inactive calls. The rule behind the calls is not given here.

As usually defined, the inhibition is the share of the control response that was lost under treatment. As a reminder, the IC50 is the concentration needed to halve the response being measured.

T1 sequence (P61073 whole entry): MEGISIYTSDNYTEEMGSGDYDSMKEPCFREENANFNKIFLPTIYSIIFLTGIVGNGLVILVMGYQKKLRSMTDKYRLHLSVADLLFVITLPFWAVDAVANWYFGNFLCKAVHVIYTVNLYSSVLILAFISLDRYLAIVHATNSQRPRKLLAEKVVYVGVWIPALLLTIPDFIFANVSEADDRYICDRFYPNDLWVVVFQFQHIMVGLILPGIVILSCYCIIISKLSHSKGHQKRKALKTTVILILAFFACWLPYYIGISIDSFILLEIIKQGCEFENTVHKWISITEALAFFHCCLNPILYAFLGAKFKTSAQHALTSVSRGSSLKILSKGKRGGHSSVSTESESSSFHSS
Chain of C-X-C chemokine receptor type 4 (Homo sapiens), P61073 [W94A] (P61073 whole entry W94A): as the sequence (P61073 whole entry) above, with W94A counted along it
Chain of C-X-C chemokine receptor type 4 (Homo sapiens), P61073 [D262N] (P61073 whole entry D262N): as the sequence (P61073 whole entry) above, with D262N counted along it
Chain of C-X-C chemokine receptor type 4 (Homo sapiens), P61073 [W195A] (P61073 whole entry W195A): as the sequence (P61073 whole entry) above, with W195A counted along it
Chain of C-X-C chemokine receptor type 4 (Homo sapiens), P61073 [E288Q] (P61073 whole entry E288Q): as the sequence (P61073 whole entry) above, with E288Q counted along it
Chain of C-X-C chemokine receptor type 4 (Homo sapiens), P61073 [R30A] (P61073 whole entry R30A): as the sequence (P61073 whole entry) above, with R30A counted along it
Chain of C-X-C chemokine receptor type 4 (Homo sapiens), P61073 [V112A] (P61073 whole entry V112A): as the sequence (P61073 whole entry) above, with V112A counted along it
Chain of C-X-C chemokine receptor type 4 (Homo sapiens), P61073 [Y45A] (P61073 whole entry Y45A): as the sequence (P61073 whole entry) above, with Y45A counted along it
Chain of C-X-C chemokine receptor type 4 (Homo sapiens), P61073 [Q200A] (P61073 whole entry Q200A): as the sequence (P61073 whole entry) above, with Q200A counted along it
Chain of C-X-C chemokine receptor type 4 (Homo sapiens), P61073 [Y116A] (P61073 whole entry Y116A): as the sequence (P61073 whole entry) above, with Y116A counted along it

For the compound `CC(C)C[C@@H](N)C(=O)NCC(=O)N[C@H](C)C(=O)N[C@H](CO)C(=O)N[C@H](Cc1c[nH]c2ccccc12)C(=O)N[C@H](Cc1cnc[nH]1)C(=O)N[C@H](CCCNC(=N)N)C(=O)N1CCC[C@@H]1C(=O)N[C@H](CC(=O)O)C(=O)N[C@H](CCCCN)C(=O)N[C@H](CCCCN)C(=O)N[C@H](CCCNC(=N)N)C(=O)NCCCCCC(=O)N[C@@H](CCCCN)C(=O)N[C@@H](CCCNC(=N)N)C(=O)N[C@@H](CCCCN)C(=O)N[C@H](C(=O)N[C@@H](CC(N)=O)C(=O)N[C@@H](CC(N)=O)C(=O)N[C@@H](CC(N)=O)C(=O)N1CCC[C@H]1C(=O)N[C@@H](CCCNC(=N)N)C(=O)N[C@H](C(=O)N[C@@H](CS)C(=O)O)[C@@H](C)O)[C@@H](C)O`, the inhibition at 0.1 µM in [1] was 16%. For the same compound, the outcome in series [2], in [6], in series [8], in series [13], in series [15] and in series [16] was inactive. Besides, the outcome in series [18], in series [20] and in series [22] was inactive. Besides, the result in series [3], in [4], in [7] and in series [19] was Active. Besides, in series [5], the remaining at 1 h, 1000 µM came to 80%. For the same compound, the IC50 was determined as 14 nM in series [9], 16 nM in series [14] and 93 nM in series [17]. The Activity result in [10] was “Non-Toxic”. Besides, the inhibition entry in series [11] is “Dose-dependent effect”; in series [17] it was “Dose-dependent effect”; in [21] it was 100%. Besides, the remaining at 48 h, 1000 µM in series [12] is 87%.
